From paper PMC8419023 (Structure (London, England : 1993), 2021)
Values belong to the molecule of their own block, whether it stands above or below them.

Experiments:
CDK2-cyclin A = CDK2-cyclin A (Homo sapiens, UniProt P20248+P24941); experiment: GST pull down, CDK2-cyclin A; format: binding; conditions: 25 mM HEPES pH 7.5, 150 mM NaCl, 1 mM DTT, 0.01% NP-40; 1 h, 4°C; SDS-PAGE; three experiments; Figure 1B
In short: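 Bacterially expressed proteins: CDK2 (1–298) as a GST fusion, cyclin A (1–432 or 173–432) as a 6XHis fusion. […] Incubated 1 h at 4 °C with mild agitation, washed three times in binding buffer, and bound material analysed by SDS-PAGE; repeated 2–3 times.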

[1] = tested on: CDK2-cyclin A (Surface 2, hydrophobic patch); experiment: Fluorescence polarization displacement of FITC-p27^27−36 from CDK2-cyclin A; format: binding, human

B1: Skp2^Δ1−88: Skp2 lacking the first 88 residues (protein)
chain 1: RENFPGVSWDSLPDELLLGIFSCLCLPELLKVSGVCKRWYRLASDESLWQTLDLTGKNLHPDVTGRLLSQGVIAFRCPRSFMDQPLAEHFSPFRVQHMDLSNSVIEVSTLHGILSQCSKLQNLSLEGLRLSDPIVNTLAKNSNLVRLNLSGCSGFSEFALQTLLSSCSRLDELNLSWCFDFTEKHVQVAVAHVSETITQLNLSGYRKNLQKSDLSTLVRRCPNLVHLDLSDSVMLKNDCFQEFFQLNYLQHLSLSRCYDIIPETLLELGEIPTLKTLQVFGIVPDGTLQLLKEALPHLQINCSHFTTIARPTIGNKKNQEIWGIKCRLTLQKPSCL
chain 2: MPSIKLQSSDGEIFEVDVEIAKQSVTIKTMLEDLGMDPVPLPNVNAAILKKVIQWCTHHKDDPGSGGTDDIPVWDQEFLKVDQGTLFELILAANYLDIKGLLDVTCKTVANMIKGKTPEEIRKTFNIKNDFTEEEEAQVRKENQWCEEK
modifications: left off: GST, end not stated, kept | His6, end not stated, state not stated
pull down / binding of CDK2-cyclin A^173−432 with or without Cks1 (CDK2-cyclin A): could not bind CDK2-cyclin A in the absence of Cks1

loss of displacement effectiveness versus wild-type ([1]; mutant versus wild-type Skp2^1−424, FITC-p27^27−36, Figure 4F): 3 fold
B2: 4A mutant of Skp2^1−424: full-length Skp2 with L32A/L33A/S39A/L41A (Motif 1 mutant) (protein)
chain 1: MHRKHLQEIPDLSSNVATSFTWGWDSSKTSEAASGMGVAAAEKEEPDSENIPQELLSNLGHPESPPRKRLKSKGSDKDFVIVRRPKLNRENFPGVSWDSLPDELLLGIFSCLCLPELLKVSGVCKRWYRLASDESLWQTLDLTGKNLHPDVTGRLLSQGVIAFRCPRSFMDQPLAEHFSPFRVQHMDLSNSVIEVSTLHGILSQCSKLQNLSLEGLRLSDPIVNTLAKNSNLVRLNLSGCSGFSEFALQTLLSSCSRLDELNLSWCFDFTEKHVQVAVAHVSETITQLNLSGYRKNLQKSDLSTLVRRCPNLVHLDLSDSVMLKNDCFQEFFQLNYLQHLSLSRCYDIIPETLLELGEIPTLKTLQVFGIVPDGTLQLLKEALPHLQINCSHFTTIARPTIGNKKNQEIWGIKCRLTLQKPSCL
chain 2: MPSIKLQSSDGEIFEVDVEIAKQSVTIKTMLEDLGMDPVPLPNVNAAILKKVIQWCTHHKDDPGSGGTDDIPVWDQEFLKVDQGTLFELILAANYLDIKGLLDVTCKTVANMIKGKTPEEIRKTFNIKNDFTEEEEAQVRKENQWCEEK
modifications: left off: GST, end not stated, cleaved | His6, end not stated, cleaved

IC50 ([1]; 25 nM FITC-p27^27−36, CDK2-cyclin A 6.25 μM, HEPES pH 7.5, 30 min, N=4, Figure 3E): not determinable
displacement of FITC-p27^27−36 (in words) ([1]; CDK2-cyclin A 6.25 μM, N=4, Figure 3E): greatly compromised for this function
B3: F79A/I81A/R83A: full length Skp2 (Skp1-Skp2^1−424) with Motif 2 mutation F79A/I81A/R83A (protein)
chain 1: MHRKHLQEIPDLSSNVATSFTWGWDSSKTSELLSGMGVSALEKEEPDSENIPQELLSNLGHPESPPRKRLKSKGSDKDAVAVARPKLNRENFPGVSWDSLPDELLLGIFSCLCLPELLKVSGVCKRWYRLASDESLWQTLDLTGKNLHPDVTGRLLSQGVIAFRCPRSFMDQPLAEHFSPFRVQHMDLSNSVIEVSTLHGILSQCSKLQNLSLEGLRLSDPIVNTLAKNSNLVRLNLSGCSGFSEFALQTLLSSCSRLDELNLSWCFDFTEKHVQVAVAHVSETITQLNLSGYRKNLQKSDLSTLVRRCPNLVHLDLSDSVMLKNDCFQEFFQLNYLQHLSLSRCYDIIPETLLELGEIPTLKTLQVFGIVPDGTLQLLKEALPHLQINCSHFTTIARPTIGNKKNQEIWGIKCRLTLQKPSCL
chain 2: MPSIKLQSSDGEIFEVDVEIAKQSVTIKTMLEDLGMDPVPLPNVNAAILKKVIQWCTHHKDDPGSGGTDDIPVWDQEFLKVDQGTLFELILAANYLDIKGLLDVTCKTVANMIKGKTPEEIRKTFNIKNDFTEEEEAQVRKENQWCEEK
modifications: left off: GST, end not stated, cleaved | His6, end not stated, cleaved
